TRPC4 inh: inhibitors of mouse TRPC4 channel. AID 2247. B-score at 10 µM. Q9QUQ5. 300,000 compounds, 0.39% hits. HEK293 TRPC4beta/mu-opioid, DAMGO-evoked Fluo4 calcium flux; active compounds read low;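 active = B-score over 3 SD under the library average, no early fluorescence shift, positive overall ratio signal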
Target sequence (Q9QUQ5 whole entry, looked up): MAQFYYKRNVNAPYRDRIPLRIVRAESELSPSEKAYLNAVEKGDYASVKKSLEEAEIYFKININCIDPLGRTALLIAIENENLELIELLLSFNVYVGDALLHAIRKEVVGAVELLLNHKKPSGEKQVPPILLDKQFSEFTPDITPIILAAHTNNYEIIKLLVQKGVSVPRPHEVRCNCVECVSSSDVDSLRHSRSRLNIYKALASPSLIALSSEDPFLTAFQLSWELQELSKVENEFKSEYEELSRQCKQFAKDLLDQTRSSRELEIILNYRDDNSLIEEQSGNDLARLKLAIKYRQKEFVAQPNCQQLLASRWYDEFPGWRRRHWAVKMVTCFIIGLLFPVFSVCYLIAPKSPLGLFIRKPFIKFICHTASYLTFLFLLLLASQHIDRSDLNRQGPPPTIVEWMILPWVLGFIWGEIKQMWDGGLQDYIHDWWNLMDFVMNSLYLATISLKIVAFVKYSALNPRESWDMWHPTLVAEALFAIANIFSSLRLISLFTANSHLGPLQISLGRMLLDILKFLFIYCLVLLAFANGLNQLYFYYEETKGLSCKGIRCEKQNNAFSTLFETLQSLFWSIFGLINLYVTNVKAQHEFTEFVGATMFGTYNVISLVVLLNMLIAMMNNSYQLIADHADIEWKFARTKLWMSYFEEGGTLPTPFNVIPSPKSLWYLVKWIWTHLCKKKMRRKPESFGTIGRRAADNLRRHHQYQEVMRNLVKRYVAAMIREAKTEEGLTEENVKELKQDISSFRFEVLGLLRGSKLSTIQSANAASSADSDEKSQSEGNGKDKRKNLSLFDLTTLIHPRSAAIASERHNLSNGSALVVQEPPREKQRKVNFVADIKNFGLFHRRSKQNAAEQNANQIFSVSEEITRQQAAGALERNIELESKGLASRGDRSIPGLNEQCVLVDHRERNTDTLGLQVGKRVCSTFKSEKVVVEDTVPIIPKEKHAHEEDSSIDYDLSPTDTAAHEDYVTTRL
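Assay system – HEK293 line stably carrying TRPC4beta and mu-opioid receptor · Doses – single dose · Detection – Fluo4 calcium-dye fluorescence, kinetic read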
TRPC6 activator: activators of mouse TRPC6 channel. B-score at 10 µM. 310,000 compounds, 0.13% hits. HEK293-TRPC6 membrane potential dye fluorescence; active compounds read high;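 active = B-score of the integrated fluorescence ratio above library mean plus 3 SD, and starting fluorescence ratio within library mean plus 5 SD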;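 also: higher score means more depolarization so channel activation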
TRPC4 potent: TRPC4 (mouse) allosteric potentiation | Q9QUQ5 | HEK293 TRPC4beta/mu-opioid, DAMGO EC20, Fluo-4 Ca2+ flux; active compounds read high | B-score at 10 µM | 310,000 compounds, 0.42% hits | AID 2227;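 active = B-score of calcium response area above 5 SD of library B-scores, with initial fluorescence ratio within 5 SD of library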;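 also: B-score of integrated fluorescence ratio over time as area under calcium response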
TRPC6 inh: mouse TRPC6 channel inhibition | Q61143 | HEK293-TRPC6, membrane potential dye, ACh-evoked depolarization; active compounds read low | B-score at 10 µM | 310,000 compounds, 1.1% hits | AID 2553;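 active = B-score under library mean minus 3 SD, initial fluorescence not abnormally high, positive integrated signal ratio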;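 also: B-score derived from integrated fluorescence ratio over the kinetic read; more negative B-score means stronger inhibition of depolarization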
TRPC4 agonist: activators of mouse TRPC4 channel. 310,000 compounds, 0.49% hits. Q9QUQ5. B-score at 10 µM. AID 2237. HEK293 TRPC4beta/mu-opioid, Fluo4 calcium fluorescence; active compounds read high;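 active = B-score above 5 SD of library B-scores, and initial fluorescence ratio not above library mean plus 5 SD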;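 also: positive B-score marks a calcium rise read as TRPC4 activation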
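Assay system: HEK293 stable line with TRPC4beta plus mu-opioid receptor. Times: dye 45 min RT, read 110 s. Measured by: kinetic Fluo4 calcium fluorescence. Measure: B score of integrated ratio. Controls: assay buffer as low control, maximal DAMGO as high control.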
* hit, by the source's call; i = inactive. Rows were chosen to be rich in hits. Some 2.3% of all compounds tested hit in one or more screens of this group.

SMILES	TRPC4 inh	TRPC6 activator	TRPC4 potent	TRPC6 inh	TRPC4 agonist
COc1cccc(-c2c(C#N)c(N)nc3c2c(C)nn3-c2ccccc2)c1O	i	i	15*	i	i
O=C(CCCN1C(=O)c2cccc3cccc(c23)C1=O)N1CCN(c2ccc(F)cc2)CC1	i	i	i	i	i
Cc1nc(Cl)c(C(=O)NCc2ccccc2)c(C)c1Cl	i	i	i	i	i
CC(=O)/C(C(=N)N1CCN(Cc2ccccc2)CC1)=C(\C)O	i	i	i	i	i
Cc1ccc(S(=O)(=O)Nc2cccc(C(=O)NCC(c3ccco3)N3CCCCC3)c2)cc1F (centres undefined)	-9*	i	i	i	i
Cc1ccc(-c2nc3cccnc3s2)cc1NC(=O)C1c2ccccc2Oc2ccccc21	i	i	i	i	i
Clc1ccc(SCCCCn2ccnc2)cc1	i	i	i	i	75*
C=CCNc1nc2c(c(=O)[nH]c(=O)n2C)n1CCCc1ccccc1	i	i	i	i	i
COc1ccc(C)cc1N(C(=O)c1snc(C(N)=O)c1N)C(C(=O)NC1CCCC1)c1ccc(F)cc1 (centres undefined)	-11*	i	i	i	i
COc1cc(C2N(c3cccc(Cl)c3)C(=O)C3CCCN32)cc(OC)c1OC (centres undefined)	i	i	14*	i	i
COc1ccc(CCNC(=O)c2nn(C)c3c2CS(=O)(=O)c2ccccc2-3)c(OC)c1	i	i	i	i	i
CCOC(=O)C1(CCc2ccccc2)CCN(Cc2ccc(OC)cc2)CC1	i	i	i	i	119*
COc1ccc2sc(N(CCCN(C)C)C(=O)c3ccc(S(=O)(=O)N4CCCc5ccccc54)cc3)nc2c1	i	i	18*	i	i
CCN1CCN(c2ccc(S(=O)(=O)N3CCCCC3)cc2NC(=O)c2cccc(OC(F)F)c2)CC1	i	i	19*	i	i
Cc1cccc(OCCn2ccnc2)c1	i	i	i	i	i
C#CCCOC(=O)N1C2=NC(C(=O)OC)=C(C(=O)OC)[C@@H]3N(Cc4ccccc4)c4ccccc4[C@]23C[C@H]1C(=O)OC	i	i	10*	i	i
COc1ccc(NN=Nc2nc3c([nH]2)c(=O)n(C)c(=O)n3C)cc1	i	i	i	i	i
CC(=O)Nc1ccc(S(=O)(=O)N2CCN(c3cc(C(F)(F)F)ccn3)CC2)cc1	i	i	i	i	i
CCOc1ccc2ccc(OCC)c(/C=N/n3cnnc3)c2c1	i	i	i	i	i
CSc1ccccc1NC(=O)CN(C)CC(=O)NCC(=O)Nc1ccc(F)cc1	i	i	i	i	i
OC(CNCCc1ccc(C(F)(F)F)cc1)COc1ccc2ccccc2c1 (centres undefined)	i	i	24*	i	i
Cc1cc(C)nc(NC(=NCCc2c[nH]c3ccccc23)NC(=O)Nc2ccc(Cl)cc2)n1	i	i	i	i	i
Cc1cc(S(=O)(=O)Nc2ccc(C(=O)NCC(c3ccco3)N3CCCCC3)cc2)ccc1F (centres undefined)	i	i	i	i	i
CCOC(=O)/C=C/COc1ccccc1[N+](=O)[O-]	i	i	i	i	i
Cc1ccc(Cn2c(SCCN3CCCCC3)nc3c2c(=O)n(C)c(=O)n3C)cc1	i	i	70*	i	43*
SMILES	TRPC4 inh	TRPC6 activator	TRPC4 potent	TRPC6 inh	TRPC4 agonist
Cc1cc(-c2ccc(C)c(S(=O)(=O)NCC3CCN(Cc4cccc(F)c4)CC3)c2)on1	i	i	i	i	i
Cc1ccc(C)c(OCCCCn2ccnc2)c1	i	i	i	i	133*
CS(=O)(=O)N1CCN(c2ccccc2NC(=O)CSc2ccc(Cl)cc2)CC1	i	i	10*	i	i
CN(C)CCn1c(=O)n(Cc2ccccc2)c(=O)c2c3c(sc21)CCCCC3	i	i	i	i	i
CCCC1=C(C(=O)OCC)C(c2cc(Cl)cc(OC)c2OCC(=O)OCC)NC(=O)N1 (centres undefined)	i	i	22*	i	i
Cc1cccc(Nc2c3c(nc4ccccc24)CCC3)c1	-6*	i	i	i	i
CCOC(=O)C1CCN(C(=O)c2ccccc2NS(=O)(=O)c2ccccc2)CC1	i	i	i	i	i
Cc1cc(SCC(=O)c2cccc([N+](=O)[O-])c2)nc(=O)[nH]1	i	i	41*	i	i
CCCCC(c1nnnn1CC1CCCO1)N1CCN(Cc2ccccc2)CC1 (centres undefined)	-6*	i	i	i	93*
Cc1nn2c(=O)cc(CSCC(=O)Nc3ccccc3Cl)nc2s1	i	i	i	i	i
Cc1n[nH]c(C)c1CCCCOc1ccccc1	-7*	i	i	i	i
Cc1nc2scc(-c3ccccc3)c2c(=O)n1N=C1C=CC(=O)C=C1	-6*	i	i	i	i
CSCC[C@H](NC(=O)OC(C)(C)C)C(=O)N/N=C/c1cccc2cccnc12	i	i	10*	i	i
c1ccc2[nH]c(NCCCN3CCOCC3)nc2c1	i	i	i	i	i
O=C1CC(C(=O)NC2CCCCC2)C2(CCCCC2)O1 (centres undefined)	i	i	i	i	i
C/C(=N\N(c1ccccc1)c1ccccc1)c1ccc(N)cc1	i	i	24*	i	i
COc1ccc(C)c(NC(=O)NCCc2cnc[nH]2)c1	i	i	i	i	129*
N=c1c(C(=O)NCCc2ccccc2)cc2c(=O)n3ccccc3nc2n1CCCN1CCOCC1	i	i	i	i	i
O=C(COc1ccc(Cl)cc1)N(Cc1ccc(F)cc1)C1CCS(=O)(=O)C1 (centres undefined)	i	i	i	i	i
O=C(Nc1cc2c(oc1=O)CCCC2=O)c1ccc(Cl)cc1	i	i	i	i	i
CN(C)CCCN(C(=O)c1nc2ccccc2s1)c1nc2ccc(F)cc2s1	i	i	i	i	i
CNCCCOc1cc(C)cc(C)c1C	i	i	i	i	153*
COc1cccc(-c2nc(SCC(=O)Nc3nc(-c4ccccc4)c(C)s3)[nH]c(=O)c2C#N)c1	i	i	i	i	i
CCOC(=O)N1CCN(CC(O)COc2c(C)cccc2C)CC1 (centres undefined)	i	i	i	i	i
O=C(c1ccccc1Cl)N1CCN(c2ncccn2)CC1	i	i	i	i	i
